From PubChem
TRPC6 activator = mouse TRPC6 channel activators, primary screen, cell-based, HEK293, membrane potential dye | Short transient receptor potential channel 6 (Mus musculus), Q61143 | HEK293-TRPC6 membrane potential dye fluorescence; stronger effect = higher value | B-score at 10 µM | 310,000 tested, 0.13% active;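 active = B-score of the integrated fluorescence ratio above library mean plus 3 SD, and starting fluorescence ratio within library mean plus 5 SD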;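 also: higher score means more depolarization so channel activation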
Target sequence (Q61143 whole entry, looked up): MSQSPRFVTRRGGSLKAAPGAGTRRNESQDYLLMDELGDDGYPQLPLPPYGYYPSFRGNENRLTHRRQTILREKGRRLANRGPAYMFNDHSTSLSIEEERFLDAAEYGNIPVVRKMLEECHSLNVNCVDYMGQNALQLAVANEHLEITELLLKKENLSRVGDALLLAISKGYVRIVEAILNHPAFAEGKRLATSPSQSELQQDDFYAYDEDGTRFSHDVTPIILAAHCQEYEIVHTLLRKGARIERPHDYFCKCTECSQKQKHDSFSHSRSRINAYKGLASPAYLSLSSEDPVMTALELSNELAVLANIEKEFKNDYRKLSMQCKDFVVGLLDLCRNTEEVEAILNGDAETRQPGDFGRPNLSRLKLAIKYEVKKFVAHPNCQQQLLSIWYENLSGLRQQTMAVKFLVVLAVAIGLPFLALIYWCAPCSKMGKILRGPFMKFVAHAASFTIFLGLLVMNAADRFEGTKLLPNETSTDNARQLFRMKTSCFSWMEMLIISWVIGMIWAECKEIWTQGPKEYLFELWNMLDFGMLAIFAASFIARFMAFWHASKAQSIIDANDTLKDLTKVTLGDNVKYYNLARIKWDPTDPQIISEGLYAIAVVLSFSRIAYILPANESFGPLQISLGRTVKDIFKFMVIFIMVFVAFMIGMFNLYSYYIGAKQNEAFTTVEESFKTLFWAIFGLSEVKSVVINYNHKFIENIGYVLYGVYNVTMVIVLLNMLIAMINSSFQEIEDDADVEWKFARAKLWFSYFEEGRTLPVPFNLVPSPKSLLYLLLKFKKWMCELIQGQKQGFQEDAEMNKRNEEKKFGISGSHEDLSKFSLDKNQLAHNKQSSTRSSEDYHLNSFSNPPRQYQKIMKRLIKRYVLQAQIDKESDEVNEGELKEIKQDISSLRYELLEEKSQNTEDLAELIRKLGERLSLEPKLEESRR
TRPC4 act = activators of mouse TRPC4 channel, primary screen, Fluo4 calcium, HEK293 TRPC4beta/mu-opioid cells; Fluo4 calcium fluorescence; stronger effect = higher value; Short transient receptor potential channel 4 (Mus musculus), Q9QUQ5; B-score at 10 µM; 310,000 tested, 0.49% active;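 active = B-score above 5 SD of library B-scores, and initial fluorescence ratio not above library mean plus 5 SD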;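 also: positive B-score marks a calcium rise read as TRPC4 activation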
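Material: TRPC4beta and mu-opioid receptor HEK293 stable cells | Incubation: 45 min room-temperature Fluo4 loading, 110 s read | Detection: Kinetic Fluo4 calcium fluorescence | Measure: Integrated baseline-normalised fluorescence ratio, converted to per-well B score | Benchmarks: Low control buffer alone, high control maximal DAMGO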
TRPC4 inh = inhibitors of mouse TRPC4 channel, primary screen, Fluo4 calcium, HEK293 TRPC4beta/mu-opioid cells | 300,000 tested, 0.39% active | DAMGO-evoked Fluo4 calcium flux; stronger effect = lower value | AID 2247, 2010 | Short transient receptor potential channel 4 (Mus musculus), Q9QUQ5 | B-score at 10 µM;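 active = B-score over 3 SD under the library average, no early fluorescence shift, positive overall ratio signal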
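Assay system: TRPC4beta/mu-opioid receptor HEK293 cell line; compound dosing: single concentration per test compound; detection: Fluo4 Ca2+ flux fluorescence; evaluation: per-well B score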
TRPC4 potent = positive allosteric modulators of TRPC4, primary screen, cell-based, mouse TRPC4beta, HEK293 mu-opioid, Fluo-4 calcium | DAMGO EC20, Fluo-4 Ca2+ flux; stronger effect = higher value | B-score at 10 µM | 310,000 tested, 0.42% active | AID 2227, 2009;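 active = B-score of calcium response area above 5 SD of library B-scores, with initial fluorescence ratio within 5 SD of library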;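 also: B-score of integrated fluorescence ratio over time as area under calcium response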
TRPC6 inhibitor = mouse TRPC6 channel inhibitors, primary screen, cell-based, HEK293, membrane potential dye. Short transient receptor potential channel 6 (Mus musculus), Q61143. ACh-evoked depolarization; stronger effect = lower value. B-score at 10 µM. 310,000 tested, 1.1% active;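 active = B-score under library mean minus 3 SD, initial fluorescence not abnormally high, positive integrated signal ratio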;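 also: B-score derived from integrated fluorescence ratio over the kinetic read; more negative B-score means stronger inhibition of depolarization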
TRPC4 sel inh 2 = mouse TRPC4 off-target activity of TRPC6 inhibitors, second screen; 920 tested, 42% active; HEK293 TRPC4/MOR, membrane potential dye fluorescence; channel activated by saturating DAMGO dose; inhibition, % at 10 µM; shares compounds with TRPC6 inhibitor;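 active = compounds whose fluorescence signal differed from control wells by over 3 SD, either direction, in both duplicate plates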
TRPC4 spec = mouse TRPC4 modulation by TRPC6 hits, confirmation, selectivity assay for TRPC6 inhibitor project, cell-based, HEK293 TRPC4/mu-opioid, membrane potential dye; shares compounds with TRPC6 inhibitor; membrane potential fluorescence; activity change, negative = inhibition, % at 10 µM; 920 tested, 61% active; AID 2777, 2010;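 active = rise or fall in signal beyond 3 SD of buffer-only wells in both replicate plates, either sign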;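 also: integrated kinetic ratio of fluorescence range over baseline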
HEK293 MPD ctr 2-1 = nonspecific membrane potential effects, parental HEK293, confirmation, counter-screen for TRPC6 inhibitor project, cell-based, second counter screen; AID 2779, 2010; shares compounds with TRPC6 inhibitor; signal change vs control, % at 10 µM; parental HEK293 membrane potential dye fluorescence; maximal acetylcholine challenge after compound addition; 920 tested, 31% active;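 active = membrane potential signal moving either way by over 3 SD of the maximum-effect control, in both duplicate plates, meaning non-specific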
HEK293 MPD ctr-1 = membrane potential modulation in parental HEK293, confirmation, counter-screen for TRPC6 inhibitor project, cell-based; shares compounds with TRPC6 inhibitor; parental HEK293 membrane potential dye fluorescence; membrane potential signal change, % at 10 µM; 920 tested, 60% active; AID 2780, 2010;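 active = membrane potential signal shifting up or down by more than 3 SD of buffer-only wells, on both duplicate plates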
HEK293 MPD ctr-2 = parental HEK293 membrane potential modulation, confirmation, counter-screen for TRPC6 modulator project, cell-based | shares compounds with TRPC6 inhibitor | membrane potential dye fluorescence | membrane potential signal change, % at 10 µM | 2,400 tested, 51% active | AID 488924, 2010;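 active = membrane potential signal moves up or down beyond 5 SD from buffer-only wells, on both duplicate plates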
HEK293 MPD ctr 2-2 = parental HEK293 nonspecific activity of TRPC6 modulators, second screen. shares compounds with TRPC6 inhibitor. membrane potential dye fluorescence; after compound, maximal acetylcholine stimulation. inhibition, % at 10 µM. 2,400 tested, 14% active. AID 488926;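 active = membrane potential signal drops by more than 5 SD from the mean control signal, in both duplicate plates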;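 also: plate controls were acetylcholine ECmax control wells for no effect and buffer only wells for full effect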
TRPC4/MOR mod = TRPC4 modulation by TRPC6 hit compounds, confirmation, selectivity assay for TRPC6 modulator project, cell-based, HEK293 TRPC4/mu-opioid, membrane potential dye, mouse; shares compounds with TRPC6 inhibitor; membrane potential fluorescence; percent change from control (negative = decrease, positive = increase), % at 10 µM; 2,400 tested, 69% active; AID 488927, 2010;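 active = membrane potential signal moved up or down beyond 5 SD of buffer control wells, in both duplicate plates, actives on both sides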;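 also: plate controls were assay buffer wells for no effect and DAMGO maximal-effect wells for full effect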
TRPC4 ctr inh 2 = second selectivity test of TRPC6 modulators against mouse TRPC4; shares compounds with TRPC6 inhibitor; HEK293 TRPC4/mu-opioid, membrane potential dye fluorescence; stimulated with maximal-effect DAMGO; inhibition, % at 10 µM; 2,400 tested, 55% active; AID 488928;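 active = drop in membrane potential signal beyond 5 SD of the control wells in both duplicate plates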;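 also: TRPC4 counter screen for TRPC6 hits run under conditions tuned for TRPC6 not TRPC4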
TRPC6 inh conf = mouse TRPC6 channel inhibitors, confirmation, HEK293 cells, membrane potential dye, duplicate. shares compounds with TRPC6 inhibitor. ACh-evoked depolarization. inhibition, % at 10 µM. 3,300 tested, 43% active;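 active = fluorescence ratio falls more than 5 SD below the full-stimulation control mean, in both duplicate runs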;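 also: integrated fluorescence ratio of peak minus minimum over baseline after agonist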
TRPC6 act confirm = mouse TRPC6 channel activators, confirmation, HEK293 cells, membrane potential dye, duplicate; 2,800 tested, 11% active; shares compounds with TRPC6 inhibitor; HEK293-TRPC6 membrane potential dye fluorescence, FDSS; activation, % at 10 µM;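 active = ratio signal rise beyond 5 SD above unstimulated control wells' mean, seen in both duplicate runs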;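 also: plate controls were buffer EC0 wells for no effect and acetylcholine ECmax response for full effect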
Starred values were filed as active, the others as inactive; i = inactive; . = no result given. This is a sample that favours compounds with a hit; in the whole collection about 2.3% have one here.

SMILES	TRPC6 activator	TRPC4 act	TRPC4 inh	TRPC4 potent	TRPC6 inhibitor	TRPC4 sel inh 2	TRPC4 spec	HEK293 MPD ctr 2-1	HEK293 MPD ctr-1	HEK293 MPD ctr-2	HEK293 MPD ctr 2-2	TRPC4/MOR mod	TRPC4 ctr inh 2	TRPC6 inh conf	TRPC6 act confirm
Cc1cc2c3c(ccc(C)c3n1)N=CN2c1ccccc1	i	i	i	i	-8.07*	.	.	.	.	-240.0%*	77.0%*	-46.5%*	65.5%*	52.5%*	i
CN(C)CCNC(=O)c1ccc2c(c1)N(Cc1ccc(F)cc1)CCS2	i	i	i	i	-6.41*	.	.	.	.	i	i	i	73.5%*	66.0%*	i
CCc1ccc(-c2nc(CN3CCC(C(=O)NCCN(CC)c4ccccc4)CC3)c(C)o2)cc1	i	i	i	i	-5.57*	.	.	.	.	i	i	i	62.5%*	i	i
Cc1cc(NC(=O)CSC2=NS(=O)(=O)c3ccccc3N2)no1	i	i	i	i	i	.	.	.	.	.	.	.	.	.	.
COc1ccc(COCC(O)CN2CCC(CN3C(=O)c4cccc5cccc(c45)C3=O)CC2)cc1OC (centres undefined)	i	i	i	i	-5.77*	.	.	.	.	-147.0%*	i	-30.5%*	87.5%*	69.0%*	i
COCCCNc1ccnc2c(Cl)cccc12	i	i	i	i	-8.98*	.	.	.	.	-287.0%*	i	-44.0%*	48.5%*	i	i
O=c1[nH]c(-c2ccccc2)ncc1Oc1ccccc1	i	i	i	i	i	.	.	.	.	.	.	.	.	.	.
CNCc1ccccc1Sc1ccc(OC)cc1	i	i	i	i	i	.	.	.	.	.	.	.	.	.	.
